Assay results: ChEMBL document CHEMBL3286205, “Optimization of diaryl amine derivatives as kinesin spindle protein inhibitors” (Bioorg Med Chem, 2014)
Values after ≈ are worked out from the molar mass of the structure shown.

What was measured:
[1] = Thermodynamic solubility of the compound in 1/15 M phosphate buffer at pH 7.4 after 48 hrs by HPLC analysis; format: physicochemical; details: read-out: Therm_solubility
Method in brief: (§1)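 Solid compound in 1.0 mL of 1/15 M phosphate buffer (pH 7.4) was shaken 48 h at 25 °C and filtered. m-Cresol internal standard was added (0.05 mg/mL final), the sample diluted in DMF and run on HPLC with UV at 254 nm. Concentration came from the sample/standard peak-area ratio against a calibration curve, corrected for dilution.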

[2] = Thermodynamic solubility of the compound in 50% EtOH/1/15 M phosphate buffer at pH 7.4 after 48 hrs by HPLC analysis; format: physicochemical; details: read-out: Therm_solubility
Method in brief: as §1, with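 “0.5” for “1.0”, “7.4) plus 0.5 mL EtOH” for “7.4)”, “analysed by HPLC-UV” for “run on HPLC with UV”, “the” for “the sample/standard”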

[3] = biological target: T1, Kinesin-like protein KIF11 (Homo sapiens, UniProt P52732); assay: Inhibition of C-terminal His-tagged KSP ATPase motor domain (unknown origin) expressed in bacteria incubated for 30 mins prior to ATP addition measured after 15 mins by luminescence assay
T1 sequence (P52732 whole entry): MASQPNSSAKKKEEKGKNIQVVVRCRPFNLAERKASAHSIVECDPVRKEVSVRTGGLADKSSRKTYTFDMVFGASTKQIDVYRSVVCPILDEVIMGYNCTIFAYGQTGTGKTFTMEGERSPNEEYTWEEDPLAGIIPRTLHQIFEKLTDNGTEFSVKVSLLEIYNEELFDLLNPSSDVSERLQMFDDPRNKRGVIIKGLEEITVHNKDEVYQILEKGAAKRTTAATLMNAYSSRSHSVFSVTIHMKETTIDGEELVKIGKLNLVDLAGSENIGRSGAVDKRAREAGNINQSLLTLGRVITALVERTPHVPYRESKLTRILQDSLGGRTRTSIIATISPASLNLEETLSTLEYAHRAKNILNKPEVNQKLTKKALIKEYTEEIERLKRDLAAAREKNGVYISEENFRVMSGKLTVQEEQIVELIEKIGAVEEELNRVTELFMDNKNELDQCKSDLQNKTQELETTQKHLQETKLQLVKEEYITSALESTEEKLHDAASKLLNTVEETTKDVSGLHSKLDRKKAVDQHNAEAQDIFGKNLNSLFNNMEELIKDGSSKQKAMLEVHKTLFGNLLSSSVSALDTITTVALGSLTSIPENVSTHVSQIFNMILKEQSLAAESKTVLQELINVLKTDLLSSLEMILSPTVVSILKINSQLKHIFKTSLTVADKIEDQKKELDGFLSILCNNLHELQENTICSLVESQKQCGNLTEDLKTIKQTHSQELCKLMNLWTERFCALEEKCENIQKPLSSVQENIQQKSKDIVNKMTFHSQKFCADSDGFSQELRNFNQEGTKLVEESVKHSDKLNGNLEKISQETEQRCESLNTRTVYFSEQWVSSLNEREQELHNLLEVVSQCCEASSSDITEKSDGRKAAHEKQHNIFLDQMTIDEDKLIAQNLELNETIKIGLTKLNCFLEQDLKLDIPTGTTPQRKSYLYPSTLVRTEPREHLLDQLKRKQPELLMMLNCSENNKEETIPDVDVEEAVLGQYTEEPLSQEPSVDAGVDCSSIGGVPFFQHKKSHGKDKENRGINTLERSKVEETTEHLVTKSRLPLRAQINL

[4] = Retention time of the compound by HPLC analysis; format: physicochemical
Method in brief: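 Reverse-phase C18 HPLC (4.6 × 250 mm), eluted with a linear 30–70% MeCN gradient over 40 min in 0.1% TFA.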

[5] = system: HCT-116; assay: Antiproliferative activity against human HCT116 cells assessed as growth inhibition after 72 hrs by MTS assay; format: functional, cell-based; details: HCT-116, 72 h
Method in brief: (§2)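 Media with 10% FBS at 37 °C, 5% CO2: A549 in DMEM (500 cells/well), HCT-116 in McCoy's 5A and MCF-7 in EMEM (5000 cells/well each). Cells settled 6 h, then got graded compound concentrations (0.1% final DMSO) for 72 h. After washing into phenol-red-free medium (1 h), MTS was added for 40 min and A490 read. IC50 came from mean inhibition rates of ≥3 experiments.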

[6] = system: MCF7; assay: Antiproliferative activity against human MCF7 cells assessed as growth inhibition after 72 hrs by MTS assay; format: functional, cell-based; details: MCF7, 72 h; method in brief: as §2
[7] = system: A549; assay: Antiproliferative activity against human A549 cells assessed as growth inhibition after 72 hrs by MTS assay; format: functional, cell-based; details: A549, 72 h; method in brief: as §2

Compound | IC50 [3] [µM] | other results
FC(F)(F)c1ccc2c(c1)[nH]c1ccccc12 | – | solubility thermodynamic at 48 h [1]: < 1 µg/mL; solubility thermodynamic at 48 h [2]: 424 µg/mL (≈ 1800 µM)
FC(F)(F)c1ccc2c(c1)[nH]c1cnccc12 | – | solubility thermodynamic at 48 h [1]: < 1 µg/mL; solubility thermodynamic at 48 h [2]: 472 µg/mL (≈ 2000 µM)
FC(F)(F)c1ccc2c(c1)[nH]c1ccncc12 | – | solubility thermodynamic at 48 h [1]: 3.16 µg/mL (≈ 13.4 µM); solubility thermodynamic at 48 h [2]: 1760 µg/mL (≈ 7450 µM)
FC(F)(F)c1cccc(Nc2cccnc2)c1 | 7 | solubility thermodynamic at 48 h [1]: 10.8 µg/mL (≈ 45.3 µM); solubility thermodynamic at 48 h [2]: 14300 µg/mL (≈ 60000 µM)
FC(F)(F)c1cccc(Nc2ccncc2)c1 | > 6.3 | solubility thermodynamic at 48 h [1]: 264 µg/mL (≈ 1110 µM); solubility thermodynamic at 48 h [2]: 24000 µg/mL (≈ 101000 µM)
Nc1ccc2c(c1)[nH]c1cc(C(F)(F)F)ccc12 | 0.27 | –
CC(=O)Nc1ccc2c(c1)[nH]c1cc(C(F)(F)F)ccc12 | 0.085 | –
O=[N+]([O-])c1ccc2[nH]c3cc(C(F)(F)F)ccc3c2c1 | 0.043 | –
Nc1ccc2[nH]c3cc(C(F)(F)F)ccc3c2c1 | 0.55 | –
O=[N+]([O-])c1cccc(Nc2cccc(C(F)(F)F)c2)c1 | > 6.3 | –
Nc1cccc(Nc2cccc(C(F)(F)F)c2)c1 | > 6.3 | –
NC(=O)Nc1cccc(Nc2cccc(C(F)(F)F)c2)c1 | > 6.3 | –
O=[N+]([O-])c1ccc(Nc2cccc(C(F)(F)F)c2)cc1 | 3.2 | –
Nc1ccc(Nc2cccc(C(F)(F)F)c2)cc1 | > 6.3 | –
NC(=O)Nc1ccc(Nc2cccc(C(F)(F)F)c2)cc1 | 0.39 | –
O=C1CCc2cc(Nc3cccc(C(F)(F)F)c3)ccc2N1 | 0.045 | Retention_time [4]: 24.4 min; IC50 [5]: 8.9 µM; IC50 [6]: 11 µM; solubility thermodynamic at 48 h [1]: < 1 µg/mL; IC50 [7]: 4.2 µM; solubility thermodynamic at 48 h [2]: 1800 µg/mL (≈ 5880 µM)
O=C1CCc2cc(Oc3cccc(C(F)(F)F)c3)ccc2N1 | 2 | –
O=C1CCc2cc(Sc3cccc(C(F)(F)F)c3)ccc2N1 | > 6.3 | –
O=C1CCc2cc(Nc3ccc(C(F)(F)F)cc3)ccc2N1 | 0.33 | –
O=C1CCc2cc(Oc3ccc(C(F)(F)F)cc3)ccc2N1 | > 6.3 | –
O=C1CCc2cc(Sc3ccc(C(F)(F)F)cc3)ccc2N1 | > 6.3 | –
O=C1CCc2cc(Nc3ccccc3C(F)(F)F)ccc2N1 | > 6.3 | –
O=C1CCc2cc(Nc3ccccc3)ccc2N1 | > 6.3 | –
CCc1cccc(Nc2ccc3c(c2)CCC(=O)N3)c1 | 0.81 | –
CC(C)c1cccc(Nc2ccc3c(c2)CCC(=O)N3)c1 | 0.43 | –
CC(C)(C)c1cccc(Nc2ccc3c(c2)CCC(=O)N3)c1 | 0.16 | –
O=C1CCc2cc(Nc3cc(C(F)(F)F)cc(C(F)(F)F)c3)ccc2N1 | > 6.3 | –

Compound | IC50 [3] [µM] | other results
O=C1CCc2cc(Nc3cccc(-c4ccccc4)c3)ccc2N1 | > 6.3 | –
O=C1CCc2cc(Nc3cccc(Oc4ccccc4)c3)ccc2N1 | > 6.3 | –
COc1cccc(Nc2ccc3c(c2)CCC(=O)N3)c1 | > 6.3 | –
O=C1CCc2cc(Nc3cccc(OC(F)(F)F)c3)ccc2N1 | 1.2 | –
O=C1CCc2cc(Nc3cccc(O)c3)ccc2N1 | > 6.3 | –
O=C1CCc2cc(Nc3cccc([N+](=O)[O-])c3)ccc2N1 | 0.44 | –
Nc1cccc(Nc2ccc3c(c2)CCC(=O)N3)c1 | > 6.3 | –
COC(=O)c1cccc(Nc2ccc3c(c2)CCC(=O)N3)c1 | > 6.3 | –
O=C1CCc2cc(Nc3cccc(C(=O)O)c3)ccc2N1 | > 6.3 | –
O=C1CCc2cc(Nc3cc(C(F)(F)F)ccn3)ccc2N1 | 0.068 | Retention_time [4]: 7 min; IC50 [5]: 4.4 µM; IC50 [6]: 8 µM; solubility thermodynamic at 48 h [1]: 6.12 µg/mL (≈ 19.9 µM); IC50 [7]: 2.5 µM; solubility thermodynamic at 48 h [2]: 3510 µg/mL (≈ 11400 µM)
O=C1CCc2ccc(Nc3cccc(C(F)(F)F)c3)cc2N1 | > 6.3 | –
O=C1COc2ccc(Nc3cccc(C(F)(F)F)c3)cc2N1 | > 6.3 | –
O=c1ccc2ccc(Nc3cccc(C(F)(F)F)c3)cc2[nH]1 | 4.6 | –
O=C1CCc2c(cccc2Nc2cccc(C(F)(F)F)c2)N1 | > 6.3 | –
O=C1Cc2cc(Nc3cccc(C(F)(F)F)c3)ccc2N1 | 3.6 | –
O=c1[nH]c2ccc(Nc3cccc(C(F)(F)F)c3)cc2o1 | > 6.3 | –
O=c1[nH]c2ccc(Nc3cccc(C(F)(F)F)c3)cc2s1 | 0.81 | –
O=C1COc2cc(Nc3cccc(C(F)(F)F)c3)ccc2N1 | 0.29 | –
O=C1CSc2cc(Nc3cccc(C(F)(F)F)c3)ccc2N1 | 0.051 | Retention_time [4]: 28.2 min; IC50 [5]: 6.8 µM; IC50 [6]: 6.5 µM; solubility thermodynamic at 48 h [1]: < 1 µg/mL; IC50 [7]: 4.1 µM; solubility thermodynamic at 48 h [2]: 1700 µg/mL (≈ 5240 µM)
CN1C(=O)CCc2cc(Nc3cccc(C(F)(F)F)c3)ccc21 | > 6.3 | –
FC(F)(F)c1cccc(Nc2ccc3c(c2)CCC(=S)N3)c1 | 0.19 | –
O=C1CCCc2cc(Nc3cccc(C(F)(F)F)c3)ccc2N1 | 0.05 | Retention_time [4]: 27 min; IC50 [5]: 5.7 µM; IC50 [6]: 3.9 µM; solubility thermodynamic at 48 h [1]: < 1 µg/mL; IC50 [7]: 4.5 µM; solubility thermodynamic at 48 h [2]: 7390 µg/mL (≈ 23100 µM)
O=C1CCc2cc(Nc3cccc(C(F)(F)F)c3)cc(F)c2N1 | 0.43 | –
O=C1CCc2cc(Nc3cccc(C(F)(F)F)c3)c(F)cc2N1 | 0.92 | –
O=C1CSc2cc(Nc3cc(C(F)(F)F)ccn3)ccc2N1 | 0.035 | Retention_time [4]: 13.8 min; IC50 [5]: 2.6 µM; IC50 [6]: 2.8 µM; solubility thermodynamic at 48 h [1]: 1.11 µg/mL (≈ 3.41 µM); IC50 [7]: 1.5 µM; solubility thermodynamic at 48 h [2]: 669 µg/mL (≈ 2060 µM)
O=C1CCCc2cc(Nc3cc(C(F)(F)F)ccn3)ccc2N1 | 0.05 | Retention_time [4]: 10.8 min; IC50 [5]: 6.5 µM; IC50 [6]: 9.1 µM; solubility thermodynamic at 48 h [1]: 8.07 µg/mL (≈ 25.1 µM); IC50 [7]: 5 µM; solubility thermodynamic at 48 h [2]: 4820 µg/mL (≈ 15000 µM)
